The source made the active and inactive calls.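 How the source made its calls, unless noted: active means viability loss from added drug above about 55%, and viability with drug at most 40%, in both replicates (limit read from the data, passing the limit was not always enough); inconclusive means both conditions met in only one replicate; inactive means neither replicate meets both conditions.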

The nature of assay [1]: Her2 expression decrease, cell viability multiplex – SKBR3 breast tumor cells, AlphaScreen, ATP viability, primary screen (AID 461;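 active means Her2 level under about 52% in both replicate screens, with viability over 70% of control, limit read from the data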;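 on Her2 level: lower value means less Her2 protein in the cells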;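 on viability: percent of carrier control wells set as 100% viability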). Conditions: SKBR3 Her2 protein level, 18-24 h, measured here: SKBR3 viability, ATP luminescence, at 10 µM.
In assay [2] the target is Receptor tyrosine-protein kinase erbB-2 (Homo sapiens) (UniProt P04626). Described as above. Conditions: 18-24 h, at 10 µM, stronger effect = lower value.
Receptor tyrosine-protein kinase erbB-2 (Homo sapiens), sequence (P04626 whole entry, looked up): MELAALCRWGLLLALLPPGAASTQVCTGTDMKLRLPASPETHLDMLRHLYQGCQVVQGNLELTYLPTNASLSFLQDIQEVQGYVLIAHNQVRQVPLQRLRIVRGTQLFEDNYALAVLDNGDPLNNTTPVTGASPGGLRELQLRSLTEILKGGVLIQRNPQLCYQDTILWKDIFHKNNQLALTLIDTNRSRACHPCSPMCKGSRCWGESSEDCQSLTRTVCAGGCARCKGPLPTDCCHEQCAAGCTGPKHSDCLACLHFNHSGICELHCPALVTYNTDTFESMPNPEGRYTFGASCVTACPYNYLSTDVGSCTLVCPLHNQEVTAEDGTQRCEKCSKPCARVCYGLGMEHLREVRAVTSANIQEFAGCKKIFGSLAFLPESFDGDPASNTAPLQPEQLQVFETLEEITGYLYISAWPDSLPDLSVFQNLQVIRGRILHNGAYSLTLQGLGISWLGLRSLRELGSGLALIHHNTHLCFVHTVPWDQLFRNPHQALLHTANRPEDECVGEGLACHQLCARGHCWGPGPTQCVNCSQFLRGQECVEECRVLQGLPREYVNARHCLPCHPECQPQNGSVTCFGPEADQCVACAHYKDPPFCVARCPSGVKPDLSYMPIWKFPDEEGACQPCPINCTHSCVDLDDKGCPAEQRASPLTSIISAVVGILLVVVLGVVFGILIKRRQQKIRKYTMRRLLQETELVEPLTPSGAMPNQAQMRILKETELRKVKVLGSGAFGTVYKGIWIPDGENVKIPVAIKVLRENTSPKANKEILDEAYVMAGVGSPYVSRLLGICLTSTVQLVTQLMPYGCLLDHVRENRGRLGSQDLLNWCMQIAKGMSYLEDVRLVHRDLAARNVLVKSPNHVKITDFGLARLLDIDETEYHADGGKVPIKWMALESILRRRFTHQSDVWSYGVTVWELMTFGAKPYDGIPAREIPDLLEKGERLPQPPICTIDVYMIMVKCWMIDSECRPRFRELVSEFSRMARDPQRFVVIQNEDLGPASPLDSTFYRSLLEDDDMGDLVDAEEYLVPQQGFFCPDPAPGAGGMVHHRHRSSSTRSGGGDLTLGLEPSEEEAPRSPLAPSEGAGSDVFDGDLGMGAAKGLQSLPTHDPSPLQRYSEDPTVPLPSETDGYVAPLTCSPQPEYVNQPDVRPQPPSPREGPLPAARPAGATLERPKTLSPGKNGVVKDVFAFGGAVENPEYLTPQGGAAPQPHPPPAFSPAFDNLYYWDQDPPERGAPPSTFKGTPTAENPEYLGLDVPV
Assay [3] can be described thus: reduced viability of SK-BR-3 breast cancer cells – cell-based, 24 h, human, pilot screen (AID 572;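 active means viability at or below 10% of carrier control in both of two separate runs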;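 further: compound exposure lasted between 18 and 24 h rather than exactly 24 h; 100% = carrier-treated control wells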). The note with it: SK-BR-3 viability, CellTiter-Glo luminescence, at 10 µM, stronger effect = lower value. On the technique in general: ATP-based viability assays read luminescence as a measure of living cells.
Assay [4] can be described thus: HUVEC growth inhibition – cell-based, human, primary screen (AID 575;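 active means viability at or below 30% in both replicate assays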;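 further: 100% = median of untreated cell wells with 0.1% DMSO on each plate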). The note with it: HUVEC proliferation, CellTiter-Glo luminescence, 72 h; at 10 µM; stronger effect = lower value. The gist of the method: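 System: primary human umbilical vein endothelial cells; Quantity: 1250 endothelial cells in each well; Buffer or medium: supplemented EBM, 2% fetal bovine serum; Doses: one dose, 10 µM final, 0.1% DMSO; Incubation: 72 h compound incubation; Technique: ATP-based CellTiter-Glo luminescent read; Evaluation: percent of median DMSO-control luminescence; Controls: vehicle and MePR control wells.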

Assay [5] in a line: H69AR cell proliferation blockers – human, duplicate replicates, primary screen (AID 580;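 active means viability at or under a set limit in both replicates, limit being median viability minus 3 SD, cut at about 48% in these data, passing the limit was not always enough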;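 further: 100% = mean luminescence of untreated wells and 0% = no signal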). The note with it: H69AR lung tumor cells viability, ATP luminescence, 72 h; at 10 µM; stronger effect = lower value.
Assay [6] is described as follows: MRP1 drug-resistance reversers in H69AR cells – cell-based, doxorubicin co-treatment, pilot screen (AID 601). The note with it: CellTiter-Glo, 72 h, at 10 µM; for differential viability (reversal): stronger effect = higher value.
Assay [7] can be described thus: yeast transport mutant growth inhibition pilot in 384-well plates, post-Golgi transport modulator project (AID 636; in the data active means inhibition above about 31%). The note with it: absorbance 615 nm, about 18 h, stronger effect = higher value.
Assay [8] can be described thus: growth suppression of yeast trafficking mutant, preliminary HTS, modulators of trafficking downstream of Golgi apparatus project, 1536-format plate, OD 615 nm (AID 637; in the data active means inhibition above about 30%). Conditions: yeast transport mutant growth, absorbance 615 nm, 18 h; stronger effect = higher value.
[9] abbreviates: H69AR cells + 2 uM doxorubicin, measured here: viability with 2 uM doxorubicin, stronger effect = lower value.
Where [10] appears, read: H69AR cells, compound alone cytotoxicity.

For the compound `CCN1C(=O)OC2(CCCCC2)C1(C)O` (stereo not given), the viability (usually a read-out of living cells in per cent, often relative to untreated cells) in assay [1] was 107%; in assay [3] it was 107% (inactive); in assay [4], 101% (inactive); in assay [5] it was 105% (inactive); in assay [6] (setting [9]), 94.1%; in assay [6] (setting [10]), 105%. Also, the Her2 level in assay [2] is 93.5% (inactive). For the same compound, the differential viability (reversal) in assay [6] (H69AR cells + 2 uM doxorubicin) is 11.4% (inactive). For the same compound, the inhibition (commonly the drop in the measured response relative to a control, in per cent) in assay [7] is 0.13% (inactive); in assay [8], -7.27% (inactive).
Consider `Cc1ccccc1N(C)S(=O)(=O)c1ccc2[nH]cc(C(=O)NCC3CCCO3)c(=O)c2c1` (stereo not given), for which the viability is 83% in assay [1]; 83% (inactive) in assay [3]; 90.1% (inactive) in assay [4]; 91.7% (inactive) in assay [5]; 87.5% in assay [6] (setting [9]); 91.7% in assay [6] (setting [10]). Also, the Her2 level in assay [2] is 71% (inactive). In assay [6] (H69AR cells + 2 uM doxorubicin), the differential viability (reversal) is 4.24% (inactive). The inhibition in assay [7] is -4.61% (inactive); in assay [8] it was 0.17% (inactive).
Consider `COc1cccc2cc(C(=O)N3CCN(C45CC6CC(CC(C6)C4)C5)CC3)c(=O)oc12`, for which the viability in assay [1] was 93.5%; in assay [3], 93.5% (inactive); in assay [4] it was 81.8% (inactive); in assay [5] it was 107% (inactive); in assay [6] (setting [9]), 94.7%; in assay [6] (setting [10]) it was 107%. In addition, in assay [2], the Her2 level was 92% (inactive). Also, the differential viability (reversal) in assay [6] (H69AR cells + 2 uM doxorubicin) was 12.5% (inactive). The inhibition in assay [7] is -3.16% (inactive); in assay [8] it was -9.52% (inactive).
On to `CC1(C)CC(=O)C(C#N)=C(NCCCO)C1`, for which the viability was 99.5% in assay [1]; 99.5% (inactive) in assay [3]; 91.5% (inactive) in assay [4]; 100% (inactive) in assay [5]; 103% in assay [6] (setting [9]); 100% in assay [6] (setting [10]). The Her2 level in assay [2] was 98.5% (inactive). Also, the differential viability (reversal) in assay [6] (H69AR cells + 2 uM doxorubicin) is -2.31% (inactive). For the same compound, the values for the inhibition in assay [7] and in assay [8] were -1.2% (inactive) and 0.97% (inactive), respectively.
On to `COC(=O)c1ccccc1NC(=O)c1cc(-c2ccc(OC)c(OC)c2)on1`, for which the viability in assay [1] is 99%; in assay [3], 99% (inactive); in assay [4], 114% (inactive); in assay [5], 77.8% (inactive); in assay [6] (setting [9]), 72%; in assay [6] (setting [10]), 77.8%. For the same compound, the Her2 level in assay [2] is 90.5% (inactive). Also, the differential viability (reversal) in assay [6] (H69AR cells + 2 uM doxorubicin) is 5.72% (inactive). For the same compound, the inhibition in assay [7] was -7.57% (inactive); in assay [8] it was -8% (inactive).
With `O=C(COC(=O)CCc1c[nH]c2ccccc12)NC1CCS(=O)(=O)C1` (stereo not given), the viability in assay [1] was 87.5%; in assay [3], 87.5% (inactive); in assay [4] it was 90.8% (inactive); in assay [5], 90.1% (inactive); in assay [6] (setting [9]), 89.1%; in assay [6] (setting [10]), 90.1%. Further, in assay [2], the Her2 level was 96% (inactive). In assay [6] (H69AR cells + 2 uM doxorubicin), the differential viability (reversal) was 1.06% (inactive). Further, the inhibition in assay [7] was 1.04% (inactive); in assay [8], -4.76% (inactive).
As to `O=C(Nc1ccc2c(c1)OCCO2)C1CCCN1S(=O)(=O)c1cccc2cccnc12` (stereo not given), the viability in assay [1] is 92%; in assay [3], 92% (inactive); in assay [4], 100% (inactive); in assay [5] it was 96.8% (inactive); in assay [6] (setting [9]), 82.3%; in assay [6] (setting [10]), 96.8%. The Her2 level in assay [2] is 100% (inactive). The differential viability (reversal) in assay [6] (H69AR cells + 2 uM doxorubicin) was 14.4% (inactive). Also, the inhibition in assay [7] was -1.33% (inactive); in assay [8], -0.98% (inactive).
`CC(=O)N1CCN(Cc2ccc(Br)s2)CC1`: the viability in assay [1] was 93.5%; in assay [3], 93.5% (inactive); in assay [4], 86.3% (inactive); in assay [5] it was 99.3% (inactive); in assay [6] (setting [9]), 88.3%; in assay [6] (setting [10]), 99.3%. Also, the Her2 level in assay [2] is 88% (inactive). Moreover, in assay [6] (H69AR cells + 2 uM doxorubicin), the differential viability (reversal) is 11.1% (inactive). The inhibition in assay [7] is -3.51% (inactive); in assay [8], -1.31% (inactive).
For the compound `Cc1nn(-c2ccccc2)c(C)c1C(=O)OCC(=O)c1c(N)n(CC(C)C)c(=O)n(C)c1=O`, the viability in assay [1] is 104%; in assay [3], 104% (inactive); in assay [4], 64.3% (inactive); in assay [5], 77.8% (inactive); in assay [6] (setting [9]) it was 102%; in assay [6] (setting [10]), 77.8%. The Her2 level in assay [2] was 74% (inactive). Also, the differential viability (reversal) in assay [6] (H69AR cells + 2 uM doxorubicin) was -24.7% (inactive). The inhibition in assay [7] was -8.4% (inactive); in assay [8], 4.75% (inactive).
Regarding `CCCCc1n[nH]c2c1C(=O)CC(C)(C)C2`, the viability is 73.5% in assay [1]; 73.5% (inactive) in assay [3]; 102% (inactive) in assay [4]; 96.9% (inactive) in assay [5]; 83.5% in assay [6] (setting [9]); 96.9% in assay [6] (setting [10]). Further, in assay [2], the Her2 level is 90.5% (inactive). Also, the differential viability (reversal) in assay [6] (H69AR cells + 2 uM doxorubicin) is 13.4% (inactive). Moreover, the inhibition in assay [7] was -3.78% (inactive); in assay [8], 0% (inactive).
For the compound `Fc1ccccc1-c1nc(NCCCN2CCOCC2)c2ccccc2n1`, the viability in assay [1] was 94%; in assay [3], 94% (inactive); in assay [4], 85.6% (inactive); in assay [5] it was 72.2% (inactive); in assay [6] (setting [9]), 79.9%; in assay [6] (setting [10]), 72.2%. Moreover, the Her2 level in assay [2] was 107% (inactive). Besides, the differential viability (reversal) in assay [6] (H69AR cells + 2 uM doxorubicin) is -7.69% (inactive). Further, the results for the inhibition in assay [7] and in assay [8] were -0.68% (inactive) and 9.21% (inactive), respectively.
With `Cc1cc(/C=N/n2cnnc2)c(C)n1-c1ccc(Cl)cc1Cl`, the viability in assay [1] was 99.5%; in assay [3] it was 99.5% (inactive); in assay [4], 92.3% (inactive); in assay [5] it was 90.6% (inactive); in assay [6] (setting [9]) it was 80.5%; in assay [6] (setting [10]), 90.6%. For the same compound, the Her2 level in assay [2] is 64.5% (inactive). Besides, the differential viability (reversal) in assay [6] (H69AR cells + 2 uM doxorubicin) was 10.1% (inactive). For the same compound, the inhibition in assay [7] was -5.54% (inactive); in assay [8], -6.17% (inactive).
As for `O=C(OCC#CCSc1nnc(-c2ccccc2)o1)c1cccs1`, the viability in assay [1] is 130%; in assay [3], 130% (inactive); in assay [4] it was 98.3% (inactive); in assay [5] it was 94.9% (inactive); in assay [6] (setting [9]) it was 82.8%; in assay [6] (setting [10]), 94.9%. For the same compound, the Her2 level in assay [2] is 92% (inactive). The differential viability (reversal) in assay [6] (H69AR cells + 2 uM doxorubicin) was 12.1% (inactive). In addition, the figures for the inhibition in assay [7] and in assay [8] were -6.13% (inactive) and -4.92% (inactive), respectively.
With `COc1ccc2nc3oc(C(=O)NC4CCN(Cc5ccccc5)CC4)cc3cc2c1`, the viability was 76.5% in assay [1]; 76.5% (inactive) in assay [3]; 57.5% (inactive) in assay [4]; 82.6% (inactive) in assay [5]; 80.9% in assay [6] (setting [9]); 82.6% in assay [6] (setting [10]). Besides, the Her2 level in assay [2] was 89.5% (inactive). In addition, in assay [6] (H69AR cells + 2 uM doxorubicin), the differential viability (reversal) was 1.69% (inactive). Also, the figures for the inhibition in assay [7] and in assay [8] were -2.76% (inactive) and -14.8% (inactive), respectively.
On to `Cc1ccc(N2CCN(C(=S)c3ccc(N(C)C)cc3)CC2)cc1`, for which the viability in assay [1] is 89.5%; in assay [3], 89.5% (inactive); in assay [4] it was 91.8% (inactive); in assay [5] it was 82.6% (inactive); in assay [6] (setting [9]), 92.4%; in assay [6] (setting [10]) it was 82.6%. Besides, in assay [2], the Her2 level was 82.5% (inactive). Also, the differential viability (reversal) in assay [6] (H69AR cells + 2 uM doxorubicin) is -9.83% (inactive). For the same compound, the inhibition in assay [7] was -3.92% (inactive); in assay [8] it was -6.19% (inactive).
